IC50 and inhibition data for 2 compounds are collected here from ChEMBL document CHEMBL1671826, “Effect of Inhibiting Histone Deacetylase with Short-Chain Carboxylic Acids and Their Hydroxamic Acid Analogs on Vertebrate Development and Neuronal Chromatin” (ACS Med Chem Lett, 2011).

pIC50: −log10 of the molar value. The source made the active and inactive calls. The calls are words filed in the database; no cut-off is given here.

The target in assay [1] is T1, Histone deacetylase 8 (Homo sapiens, UniProt Q9BY41).
T1 sequence (Q9BY41 whole entry): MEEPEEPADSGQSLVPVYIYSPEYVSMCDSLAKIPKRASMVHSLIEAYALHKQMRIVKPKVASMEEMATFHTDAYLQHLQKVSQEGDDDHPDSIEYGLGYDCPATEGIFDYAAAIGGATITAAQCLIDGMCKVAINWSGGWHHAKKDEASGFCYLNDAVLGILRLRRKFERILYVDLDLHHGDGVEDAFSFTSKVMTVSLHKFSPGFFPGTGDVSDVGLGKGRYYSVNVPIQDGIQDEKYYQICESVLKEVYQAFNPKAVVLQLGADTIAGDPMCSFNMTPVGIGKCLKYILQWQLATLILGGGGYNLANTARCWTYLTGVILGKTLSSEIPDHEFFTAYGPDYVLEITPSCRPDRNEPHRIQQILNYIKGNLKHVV
As to the kind of experiment: Inhibition of human recombinant HDAC8. The procedure, abridged: (§1)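 Recombinant HDAC isoforms incubated with acetyl-lysine tripeptide–AMC substrate (mimics histone H4 K12), or trifluoroacetyl-lysine-AMC for class IIa enzymes, each substrate at its Km; trypsin cleavage of deacetylated product releases fluorescent AMC. IC50 from two experiments in duplicate, mean ± SD.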

In assay [2] the target is Histone deacetylase 4 (Homo sapiens, UniProt P56524). As to the kind of experiment: Inhibition of human recombinant HDAC4. The procedure, abridged: as §1
For assay [3], the target named is Histone deacetylase 9 (Homo sapiens, UniProt Q9UKV0). As to the kind of experiment: Inhibition of human recombinant HDAC9. In outline: as §1
In assay [4] the target is T2, Protein deacetylase HDAC6 (Homo sapiens) (UniProt Q9UBN7).
T2 sequence (whole entry): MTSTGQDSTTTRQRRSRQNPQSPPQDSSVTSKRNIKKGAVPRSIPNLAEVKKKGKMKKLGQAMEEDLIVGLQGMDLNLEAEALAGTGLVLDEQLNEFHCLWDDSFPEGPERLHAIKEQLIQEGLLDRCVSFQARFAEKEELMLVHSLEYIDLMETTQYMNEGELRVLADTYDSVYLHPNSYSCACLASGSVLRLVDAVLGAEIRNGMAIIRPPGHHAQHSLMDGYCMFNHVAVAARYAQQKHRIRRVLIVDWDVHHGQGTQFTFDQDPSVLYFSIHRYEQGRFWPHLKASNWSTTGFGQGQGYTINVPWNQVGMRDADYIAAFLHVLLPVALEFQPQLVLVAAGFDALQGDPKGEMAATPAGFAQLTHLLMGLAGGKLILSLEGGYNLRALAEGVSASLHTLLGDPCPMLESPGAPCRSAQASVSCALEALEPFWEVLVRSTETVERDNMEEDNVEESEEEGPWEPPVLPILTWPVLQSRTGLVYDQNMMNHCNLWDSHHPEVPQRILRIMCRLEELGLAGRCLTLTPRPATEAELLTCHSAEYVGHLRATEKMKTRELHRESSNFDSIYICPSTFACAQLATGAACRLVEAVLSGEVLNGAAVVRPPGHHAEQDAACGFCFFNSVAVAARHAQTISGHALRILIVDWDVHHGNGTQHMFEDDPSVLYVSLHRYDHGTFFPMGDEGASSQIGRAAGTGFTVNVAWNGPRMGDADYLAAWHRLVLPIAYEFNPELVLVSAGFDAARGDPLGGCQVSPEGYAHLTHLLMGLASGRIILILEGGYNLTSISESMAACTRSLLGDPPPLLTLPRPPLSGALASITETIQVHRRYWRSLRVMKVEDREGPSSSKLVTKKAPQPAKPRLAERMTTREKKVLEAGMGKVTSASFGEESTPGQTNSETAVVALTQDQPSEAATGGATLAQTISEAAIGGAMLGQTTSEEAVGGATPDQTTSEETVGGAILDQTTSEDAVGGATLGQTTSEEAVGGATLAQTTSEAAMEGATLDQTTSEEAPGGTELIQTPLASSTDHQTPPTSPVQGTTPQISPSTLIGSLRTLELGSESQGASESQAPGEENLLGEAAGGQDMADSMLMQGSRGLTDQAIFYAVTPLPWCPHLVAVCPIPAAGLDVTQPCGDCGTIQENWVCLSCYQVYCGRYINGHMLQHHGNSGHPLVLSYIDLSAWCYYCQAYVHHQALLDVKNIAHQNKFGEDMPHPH
As to the kind of experiment: Inhibition of HDAC6 in human HeLa cells assessed as acetylation of tubulin after 24 hrs by immunofluorescence assay. In kind it is cell-based. The procedure, abridged: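 HeLa cells treated 24 h at the indicated doses; tubulin acetylation quantified by immunofluorescence.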

In assay [5] the target is T3, Protein deacetylase HDAC6 (Mus musculus) (UniProt Q9Z2V5).
T3 sequence (whole entry): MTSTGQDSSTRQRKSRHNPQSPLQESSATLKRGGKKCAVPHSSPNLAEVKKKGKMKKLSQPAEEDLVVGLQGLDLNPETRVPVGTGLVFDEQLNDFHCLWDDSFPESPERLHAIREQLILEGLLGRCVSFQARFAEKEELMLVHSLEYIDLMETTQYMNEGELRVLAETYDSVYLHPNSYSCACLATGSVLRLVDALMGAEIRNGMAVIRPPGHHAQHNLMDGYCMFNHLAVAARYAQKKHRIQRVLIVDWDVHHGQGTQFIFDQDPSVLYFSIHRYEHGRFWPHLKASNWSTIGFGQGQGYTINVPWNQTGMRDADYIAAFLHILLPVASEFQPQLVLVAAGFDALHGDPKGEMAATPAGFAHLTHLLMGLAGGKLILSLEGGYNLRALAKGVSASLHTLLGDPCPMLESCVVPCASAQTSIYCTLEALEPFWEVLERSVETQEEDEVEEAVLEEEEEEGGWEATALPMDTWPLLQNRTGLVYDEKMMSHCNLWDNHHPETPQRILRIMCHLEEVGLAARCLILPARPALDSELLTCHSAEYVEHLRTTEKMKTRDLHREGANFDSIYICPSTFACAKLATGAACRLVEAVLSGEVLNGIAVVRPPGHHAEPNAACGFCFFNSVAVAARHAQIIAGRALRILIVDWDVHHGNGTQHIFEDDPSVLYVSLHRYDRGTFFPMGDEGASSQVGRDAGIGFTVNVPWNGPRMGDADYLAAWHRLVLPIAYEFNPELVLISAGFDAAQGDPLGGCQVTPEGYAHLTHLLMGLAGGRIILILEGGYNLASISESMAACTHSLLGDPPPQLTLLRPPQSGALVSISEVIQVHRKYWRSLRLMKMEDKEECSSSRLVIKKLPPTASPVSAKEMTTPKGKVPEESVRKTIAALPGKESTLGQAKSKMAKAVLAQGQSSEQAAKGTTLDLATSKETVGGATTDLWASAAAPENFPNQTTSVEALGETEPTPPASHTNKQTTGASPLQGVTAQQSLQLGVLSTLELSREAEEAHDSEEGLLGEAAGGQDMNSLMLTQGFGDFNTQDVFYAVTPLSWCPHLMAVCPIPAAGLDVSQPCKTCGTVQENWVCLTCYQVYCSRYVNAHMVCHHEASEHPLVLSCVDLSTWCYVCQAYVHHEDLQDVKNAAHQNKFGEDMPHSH
As to the kind of experiment: Inhibition of HDAC6 in mouse primary forebrain neurons assessed as acetylation of tubulin at 92.5 uM after 24 hrs by immunofluorescence assay. The procedure, abridged:
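Primary mouse forebrain cultures treated 24 h at a single concentration; tubulin acetylation measured by immunofluorescence.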

Histone deacetylase 9, sequence (Q9UKV0 whole entry): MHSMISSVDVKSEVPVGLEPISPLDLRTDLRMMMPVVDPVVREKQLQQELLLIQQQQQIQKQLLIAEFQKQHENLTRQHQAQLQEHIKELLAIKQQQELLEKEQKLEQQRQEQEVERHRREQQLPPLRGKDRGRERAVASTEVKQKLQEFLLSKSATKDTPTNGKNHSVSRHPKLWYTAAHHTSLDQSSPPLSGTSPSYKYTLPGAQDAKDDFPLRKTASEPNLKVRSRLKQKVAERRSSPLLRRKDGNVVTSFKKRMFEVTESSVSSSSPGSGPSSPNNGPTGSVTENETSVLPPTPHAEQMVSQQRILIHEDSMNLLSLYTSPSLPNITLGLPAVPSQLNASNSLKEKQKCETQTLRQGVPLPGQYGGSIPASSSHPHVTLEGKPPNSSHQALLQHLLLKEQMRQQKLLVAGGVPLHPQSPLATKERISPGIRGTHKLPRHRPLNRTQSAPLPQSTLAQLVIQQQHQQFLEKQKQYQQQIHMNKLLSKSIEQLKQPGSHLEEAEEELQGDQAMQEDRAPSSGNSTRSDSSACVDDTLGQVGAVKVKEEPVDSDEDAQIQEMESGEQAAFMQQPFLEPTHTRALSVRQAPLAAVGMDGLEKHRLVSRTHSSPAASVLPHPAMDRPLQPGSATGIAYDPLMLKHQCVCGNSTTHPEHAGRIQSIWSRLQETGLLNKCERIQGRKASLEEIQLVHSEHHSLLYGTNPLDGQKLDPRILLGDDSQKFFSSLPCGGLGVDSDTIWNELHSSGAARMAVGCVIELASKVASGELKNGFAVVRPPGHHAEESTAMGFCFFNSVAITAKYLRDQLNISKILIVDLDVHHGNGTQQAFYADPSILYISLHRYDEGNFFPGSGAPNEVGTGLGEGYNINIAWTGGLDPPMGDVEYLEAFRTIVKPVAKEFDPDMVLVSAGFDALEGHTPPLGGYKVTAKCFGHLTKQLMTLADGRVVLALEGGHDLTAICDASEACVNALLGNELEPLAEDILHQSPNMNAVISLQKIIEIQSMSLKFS
Histone deacetylase 4, sequence (P56524 whole entry): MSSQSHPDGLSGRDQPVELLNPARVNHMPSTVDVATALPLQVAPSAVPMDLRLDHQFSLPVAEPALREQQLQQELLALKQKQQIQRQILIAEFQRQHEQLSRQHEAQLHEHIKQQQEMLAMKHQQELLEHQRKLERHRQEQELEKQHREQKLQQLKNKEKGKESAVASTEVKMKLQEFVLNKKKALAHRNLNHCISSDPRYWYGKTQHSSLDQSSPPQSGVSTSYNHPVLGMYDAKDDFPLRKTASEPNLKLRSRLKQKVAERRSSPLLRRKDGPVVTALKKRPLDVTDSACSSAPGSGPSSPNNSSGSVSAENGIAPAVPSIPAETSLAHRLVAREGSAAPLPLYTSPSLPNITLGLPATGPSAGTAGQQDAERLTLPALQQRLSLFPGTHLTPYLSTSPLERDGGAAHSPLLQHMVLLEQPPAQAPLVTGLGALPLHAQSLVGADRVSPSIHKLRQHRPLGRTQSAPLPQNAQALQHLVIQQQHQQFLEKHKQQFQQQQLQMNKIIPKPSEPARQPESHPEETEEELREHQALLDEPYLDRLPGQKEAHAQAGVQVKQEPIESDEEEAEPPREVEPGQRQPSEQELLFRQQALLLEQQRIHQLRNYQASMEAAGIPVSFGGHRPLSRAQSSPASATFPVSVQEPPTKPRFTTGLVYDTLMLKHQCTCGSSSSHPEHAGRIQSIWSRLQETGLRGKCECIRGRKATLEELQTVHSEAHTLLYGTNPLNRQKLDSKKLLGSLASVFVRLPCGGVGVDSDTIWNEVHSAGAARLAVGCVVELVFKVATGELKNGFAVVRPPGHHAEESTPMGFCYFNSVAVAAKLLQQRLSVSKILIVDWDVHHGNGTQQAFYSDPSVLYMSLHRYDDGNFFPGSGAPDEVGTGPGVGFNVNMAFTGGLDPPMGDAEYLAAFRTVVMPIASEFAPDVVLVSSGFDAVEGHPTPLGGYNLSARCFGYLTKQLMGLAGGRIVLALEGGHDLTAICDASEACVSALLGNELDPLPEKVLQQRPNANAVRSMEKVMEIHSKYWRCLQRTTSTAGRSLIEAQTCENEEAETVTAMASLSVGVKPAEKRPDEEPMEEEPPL

For `CCCC(CCC)C(=O)NO` [VALPROPYLHYDROXAMIC ACID], the pIC50 – broadly, −log10 of the IC50, conventionally taken in molar units – in assay [1] is 4.41; in assay [2], 3.77; in assay [3], 4.04. The inhibition entry in assay [4] and in assay [5] was “Active” in each case.

As for `O=C(O)CCCc1ccccc1`, the pIC50 in assay [1] was 4.03; in assay [2] it was less than 2.70; in assay [3], less than 2.70. The inhibition entry in assay [4] was “inactive”. The inhibition entry in assay [5] was “Active”.
